In experiment [1] the test system is Acinetobacter baumannii. Briefly: Antimicrobial activity against Acinetobacter baumannii isolate AB4052 incubated for 16 to 20 hrs by broth microdilution method. The format is functional. Put shortly: (§1)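 CLSI broth microdilution in CAMHB, twofold dilutions at final 0.250–128 µg/mL, each in triplicate. Overnight colonies from 5% horse blood agar were suspended in PBS to OD600 0.1 and diluted to a starting inoculum of 5 x 10^5 CFU/mL. Incubated 37 °C for 16–20 h. MIC is the lowest concentration with no visible growth. Quality control used E. coli ATCC 25922 with ampicillin. Final DMSO <1%.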

The subject of experiment [2] is Acinetobacter baumannii. Briefly: Antimicrobial activity against Acinetobacter baumannii ATCC AB19606 incubated for 16 to 20 hrs by broth microdilution method. In kind it is functional. The essentials: as §1
For experiment [3], the system named is Acinetobacter baumannii. Kind of experiment: Antimicrobial activity against Acinetobacter baumannii isolate AB5075 assessed as reduction in bacterial colony count at 16 ug/ml incubated for 24 hrs by time kill kinetics assay relative to initial bacterial inoculum. The format is functional. Put shortly: (§2)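 Time-kill assay on AB5075. 1 mL CAMHB containing compound at 1, 2, 4 or 8× MIC was seeded with 5–7 x 10^5 CFU/mL and shaken at 37 °C for 24 h. Aliquots taken at 0, 6, 12 and 24 h were serially diluted, plated on LB agar and incubated 24 h at 37 °C before counting. Result given as log10 CFU/mL decrease versus initial inoculum. No-drug control; duplicate runs.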

The subject of experiment [4] is Acinetobacter baumannii. Kind of experiment: Antimicrobial activity against Acinetobacter baumannii isolate AB5075 incubated for 16 to 20 hrs by broth microdilution method. In kind it is functional. Put shortly:
as §1

The subject of experiment [5] is Acinetobacter baumannii. Kind of experiment: Antimicrobial activity against Acinetobacter baumannii isolate AB3560 incubated for 16 to 20 hrs by broth microdilution method. The format is functional. The essentials:
as §1

The subject of experiment [6] is Acinetobacter baumannii. Briefly: Antimicrobial activity against Acinetobacter baumannii isolate AB0967 incubated for 16 to 20 hrs by broth microdilution method. The format is functional. Put shortly:
as §1

Experiment [7] concerns Acinetobacter baumannii. Kind of experiment: Antimicrobial activity against Acinetobacter baumannii isolate AB5674 incubated for 16 to 20 hrs by broth microdilution method. In kind it is functional. The essentials: as §1
Experiment [8] has as its system Acinetobacter baumannii. Briefly: Antimicrobial activity against Acinetobacter baumannii ATCC AB17978 incubated for 16 to 20 hrs by broth microdilution method. In kind it is functional. The essentials:
as §1

Experiment [9] deals with Acinetobacter baumannii. Kind of experiment: Antimicrobial activity against Acinetobacter baumannii isolate AB5075 assessed as reduction in bacterial colony count at 32 ug/ml incubated for 24 hrs by time kill kinetics assay relative to initial bacterial inoculum. The format is functional. The essentials: as §2
Experiment [10] concerns Acinetobacter baumannii. Kind of experiment: Antimicrobial activity against Acinetobacter baumannii isolate AB4957 incubated for 16 to 20 hrs by broth microdilution method. The format is functional. The essentials: as §1
Experiment [11] deals with Acinetobacter baumannii. Briefly: Antimicrobial activity against Acinetobacter baumannii isolate AB585 incubated for 16 to 20 hrs by broth microdilution method. In kind it is functional. The essentials:
as §1

In experiment [12] the test system is Acinetobacter baumannii. Kind of experiment: Antimicrobial activity against Acinetobacter baumannii isolate AB499 incubated for 16 to 20 hrs by broth microdilution method. In kind it is functional. The essentials: as §1
For experiment [13], the system named is Acinetobacter baumannii. Kind of experiment: Antimicrobial activity against Acinetobacter baumannii isolate AB5711 incubated for 16 to 20 hrs by broth microdilution method. In kind it is functional. The essentials:
as §1

The test system of experiment [14] is Acinetobacter baumannii. Kind of experiment: Antimicrobial activity against Acinetobacter baumannii isolate AB3638 incubated for 16 to 20 hrs by broth microdilution method. The format is functional. Put shortly: as §1
Experiment [15] relates to Acinetobacter baumannii. Briefly: Antimicrobial activity against Acinetobacter baumannii isolate AB5075 assessed as reduction in bacterial colony count at 64 ug/ml incubated for 24 hrs by time kill kinetics assay relative to initial bacterial inoculum. In kind it is functional. Put shortly:
as §2

Experiment [16] relates to Acinetobacter baumannii. Briefly: Antimicrobial activity against Acinetobacter baumannii isolate AB5075 assessed as reduction in bacterial colony count at 128 ug/ml incubated for 24 hrs by time kill kinetics assay relative to initial bacterial inoculum. The format is functional. Put shortly: as §2
The subject of experiment [17] is Acinetobacter baumannii. Kind of experiment: Antimicrobial activity against Acinetobacter baumannii isolate AB4795 incubated for 16 to 20 hrs by broth microdilution method. The format is functional. The essentials: as §1
Experiment [18] deals with Acinetobacter baumannii. Kind of experiment: Antimicrobial activity against Acinetobacter baumannii isolate AB0087 incubated for 16 to 20 hrs by broth microdilution method. The format is functional. The essentials: as §1
Experiment [19] has as its system Acinetobacter baumannii. Briefly: Bactericidal activity against Acinetobacter baumannii isolate AB5075 assessed as reduction in bacterial colony count at 32 ug/ml incubated for 30 mins by time kill kinetics assay relative to initial bacterial inoculum relative to control. Set-up: scale not given: the % may be the effect or the level left.
Experiment [20] relates to Acinetobacter baumannii. Kind of experiment: Antimicrobial activity against Acinetobacter baumannii isolate AB5075 assessed as reduction in bacterial colony count at 32 ug/ml incubated for 30 mins by time kill kinetics assay relative to initial bacterial inoculum.

Data on three compounds can be found in ChEMBL document CHEMBL4043191, “Discovery of novel inhibitors of multidrug-resistant Acinetobacter baumannii” (2017).

Each structure is given as a SMILES string. ≈ marks a conversion by molar mass, not a printed value.

As to `CCO[C@@H]1CCC[C@H](CC(=O)NNc2ccccc2)[C@H]1O`, the MIC was 32 µg/mL (≈ 109 µM) in experiment [1]; 16 µg/mL (≈ 54.7 µM) in [2]; 16 µg/mL (≈ 54.7 µM) in experiment [4]; 32 µg/mL (≈ 109 µM) in [5]; 16 µg/mL (≈ 54.7 µM) in [6]; 16 µg/mL (≈ 54.7 µM) in [7]. For the same compound, the MIC in experiment [8] worked out at 16 µg/mL (≈ 54.7 µM); in experiment [10], 32 µg/mL (≈ 109 µM); in experiment [11], 8 µg/mL (≈ 27.4 µM); in [12], 1 µg/mL (≈ 3.42 µM); in experiment [13], 32 µg/mL (≈ 109 µM); in [14], 16 µg/mL (≈ 54.7 µM). The MIC in experiment [17] was 8 µg/mL (≈ 27.4 µM); in experiment [18], 4 µg/mL (≈ 13.7 µM). The Activity in experiment [3] is 0.46 log10CFU/ml; in experiment [9], 0.75 log10CFU/ml; in experiment [15] it was 1.24 log10CFU/ml; in experiment [16], 1.74 log10CFU/ml.

As to `CCOCCC(=O)NNc1ccccc1`, the MIC in experiment [1] is 32 µg/mL (≈ 154 µM); in experiment [2], 16 µg/mL (≈ 76.8 µM); in experiment [4], 16 µg/mL (≈ 76.8 µM); in experiment [5], 32 µg/mL (≈ 154 µM); in experiment [6], 16 µg/mL (≈ 76.8 µM); in [7], 16 µg/mL (≈ 76.8 µM). Besides, the minimum inhibitory concentration (MIC) in experiment [8] worked out at 16 µg/mL (≈ 76.8 µM); in experiment [10], 32 µg/mL (≈ 154 µM); in [11], 8 µg/mL (≈ 38.4 µM); in experiment [12], 1 µg/mL (≈ 4.8 µM); in experiment [13] it was 16 µg/mL (≈ 76.8 µM); in experiment [14], 16 µg/mL (≈ 76.8 µM). The MIC in experiment [17] worked out at 8 µg/mL (≈ 38.4 µM); in experiment [18] it was 2 µg/mL (≈ 9.6 µM). In addition, the Activity in [3] was determined as 0.73 log10CFU/ml; in [9], 1.02 log10CFU/ml; in [15], 1.42 log10CFU/ml; in [16], 2.1 log10CFU/ml.

As for `Oc1ccc(Cl)cc1Cc1cc(Cl)ccc1O` [DICHLOROPHEN], the minimal inhibitory concentration (MIC) was determined as 16 µg/mL (≈ 59.5 µM) in experiment [1]; 16 µg/mL (≈ 59.5 µM) in experiment [2]; 32 µg/mL (≈ 119 µM) in [4]; 16 µg/mL (≈ 59.5 µM) in experiment [5]; 16 µg/mL (≈ 59.5 µM) in experiment [6]; 16 µg/mL (≈ 59.5 µM) in [7]. The minimal inhibitory concentration (MIC) in experiment [8] amounted to 16 µg/mL (≈ 59.5 µM); in [10] it was 16 µg/mL (≈ 59.5 µM); in experiment [11] it was 8 µg/mL (≈ 29.7 µM); in experiment [12] it was 8 µg/mL (≈ 29.7 µM); in experiment [13], 16 µg/mL (≈ 59.5 µM); in experiment [14], 16 µg/mL (≈ 59.5 µM). The figures for the MIC in [17] and in [18] were 16 µg/mL (≈ 59.5 µM) and 8 µg/mL (≈ 29.7 µM), respectively. In addition, the Activity was 99.9% in experiment [19] and “>=3 log10CFU/ml” in experiment [20].
